Only some compounds are listed: those with a hit (about 1.6% of all), similar ones and a draw of the others.
Rpn11 inh = Rpn11 (PSMD14) deubiquitinase inhibitors, primary screen, biochemical, fluorescence polarization, uHTS; human 26S proteasome, Ub4-pepOG fluorescence polarization; 20S core pre-blocked with epoxomicin; calls only at 20 µM; hit rate 0.59% among 360,000; AID 588493, 2011;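 active means inhibition at 20 µM, scaled to each plate's controls, above about 33%, limit read from the data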
HNF4A DNA FP = change in binding of human HNF4A to DNA, primary screen, biochemical, fluorescence polarization, FITC-DNA; Hepatocyte nuclear factor 4-alpha (Homo sapiens), P41235; 1 h; activity change, % at 10 µM; hit rate 0.3% among 360,000; in the data active means activity change above about 30%, passing the limit was not always enough
CSN inh = inhibitors of CSN-mediated cullin deneddylation, primary screen, biochemical, fluorescence polarization, uHTS; inhibition, % at 12.5 µM; hit rate 0.38% among 360,000; AID 651999, 2013; Purified CSN, SCF-Nedd8-OG deneddylation;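 active means pattern-corrected inhibition above about 35%, with an unprinted fluorescence ratio check between 0.5 and 1.5, limit read from the data, passing the limit was not always enough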;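 further: 0% = enzyme with substrate and 100% = substrate without enzyme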
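Material: purified human Csn5 enzyme expressed in HEK293T cells / Medium: Tris buffer pH 7.5, NaCl, DTT, Tween-20, trehalose, ovalbumin / Compound dosing: 12.5 µM single point / Schedule: 90 min incubation of compound, enzyme and substrate at room temperature / Signal: fluorescence polarization of the substrate / Control set: no-enzyme wells high, enzyme-with-substrate wells low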
PKA-R1A act = activators of PKA-R1A holoenzyme, primary screen, biochemical, fluorescence polarization, Cy5-IP20, bovine R1A, mouse PKAc; cAMP-dependent protein kinase type I-alpha regulatory subunit (Bos taurus) + …; PKA-R1A dissociation; scaled: DMSO 0%, 113 µM cGMP 100%; activation, % at 11.4 µM; hit rate 0.083% among 340,000; AID 504707, 2011;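 active means percent activation above the mean of all tested compounds plus 3 SD, cut at about 19% in these data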;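 further: higher means more PKAc released from R1A so a rise in polarization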
PKA-R2B activ = activators of PKA-R2B holoenzyme, primary screen, biochemical, fluorescence polarization, Cy5-IP20, human | hit rate 0.079% among 340,000 | AID 504700, 2011 | cAMP-dependent protein kinase catalytic subunit beta (Homo sapiens) + cAMP-dependent … | activation, % at 11.4 µM | PKA-R2B holoenzyme dissociation; R2B truncated from residue 108, S112A mutant; 0% DMSO only, 100% 113 µM cGMP;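 active means activation above a cutoff set at the mean over all compounds plus 3 SD, cut at about 18% in these data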;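 further: higher means more holoenzyme dissociation and a rise in polarization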
Target sequence (P31323 whole entry, looked up, other chains not shown, the tested form may be a part): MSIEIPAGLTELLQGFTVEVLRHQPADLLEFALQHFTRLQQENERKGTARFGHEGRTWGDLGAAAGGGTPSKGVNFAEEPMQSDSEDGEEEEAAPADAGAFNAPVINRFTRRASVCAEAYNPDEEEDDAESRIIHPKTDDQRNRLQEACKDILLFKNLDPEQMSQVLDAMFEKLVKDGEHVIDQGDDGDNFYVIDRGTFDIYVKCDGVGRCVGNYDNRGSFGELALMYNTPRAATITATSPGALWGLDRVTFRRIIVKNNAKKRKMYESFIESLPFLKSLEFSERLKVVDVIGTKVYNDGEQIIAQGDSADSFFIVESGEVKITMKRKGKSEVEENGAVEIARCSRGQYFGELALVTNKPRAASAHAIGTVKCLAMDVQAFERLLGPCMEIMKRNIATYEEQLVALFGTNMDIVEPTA
TPT1 inh = Candida albicans TPT1 enzyme inhibitors, primary screen, biochemical, fluorescence polarization. tRNA 2'-phosphotransferase TPT1 (Candida albicans SC5314). recombinant caTPT1, FP RNA substrate dephosphorylation. inhibition, % at 5 µM. hit rate 0.81% among 300,000. AID 1962, 2009;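 active means inhibition above the mean of all tested compounds plus 3 SD, set per screening campaign, cut at about 24% in these data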;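 further: plate controls were DMSO alone for no effect and ferristatin control at 100 nM for full effect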
The depositor's hits bear a star; i = inactive; x = no result given; + = active, no number.

SMILES	Rpn11 inh	HNF4A DNA FP	CSN inh	PKA-R1A act	PKA-R2B activ	TPT1 inh
C#CCOCCOCCOCCNc1nc(N2CCN(C(=O)CCCCCCCCCCNC(=O)Cn3cc(C[C@@H](C)O)nn3)CC2)nc(N2CCN(C(=O)CCCCCCCCCCNC(=O)[C@H](CCCN=C(N)N)n3cc(C[C@@H](C)CC)nn3)CC2)n1	+	160.0	44.0*	11.2	3.9	0.3
CCCCNC(=O)c1[nH]c(C)c(C(C)=O)c1C	i	33.8*	-1.3	1.4	-10.1	-2.3
Cc1cc(C(=O)CCC(=O)N(C)CC(=O)Nc2ccccc2Br)c(C)s1	i	6.1	54.1*	-3.5	-7.4	-3.0
CCn1c(SCc2cccc(F)c2)nc2c(c1=O)SCC2	i	-5.4	1.5	-5.2	6.8	2.2
COC(=O)c1ccccc1NC(=O)CCS(=O)(=O)c1ccc(Br)s1	i	-2.5	-0.5	0.1	-10.4	0.1
COc1ccc(N=[N+]([O-])c2ccc(OC)cc2)cc1	i	0.4	2.8	-9.1	7.7	x
CC(C)n1cc(/C=N/Nc2ccc(Cl)c(C(=O)O)c2)c2ccccc21	i	-40.1	39.6*	-2.8	-11.3	0.3
CN1CCN(CC(=O)n2c3c(c4ccccc42)CCCC3)CC1	i	6.2	39.3*	-3.0	-10.5	2.0
CCOc1ccc(NC(=O)c2ccc(NC(=O)c3ccc(NC(N)=O)cc3)cc2)cc1	+	-13.1	18.9	x	x	x
CCN1CCc2c(sc(NC(=O)CN3C(=O)c4ccccc4C3=O)c2C(N)=O)C1	i	-0.5	3.1	-10.7	-9.5	1.1
S=c1[nH]nc(-c2ccco2)n1/N=C/C=C/c1ccco1	i	-16.2	38.2*	-1.1	0.1	-0.3
Cc1ccc(-c2nc3s/c(=C\c4ccco4)c(=O)n3n2)cc1	i	-9.7	38.4*	-10.1	-9.3	3.5
O=C(O)C1=CC(=C(c2ccc(O)c(C(=O)O)c2)c2ccc(O)c(C(=O)O)c2)C=CC1=O	x	x	x	x	x	101.3*
CCN(Cc1ccccc1)C(=S)Nc1cc(C(=O)OC)ccc1C(=O)OC	i	33.2*	2.1	-9.7	-6.2	3.0
COC(=O)[C@H](Cc1ccccc1)NC(=O)[C@@]1(C)C[C@@H]1[C@@H](NC(=O)OCc1ccccc1)c1ccccc1	i	1.1	-3.1	0.4	0.4	-0.8
Cc1ccc(/C=c2\sc3nc(-c4ccco4)nn3c2=O)o1	x	-33.5	43.3*	-10.8	-10.9	10.9
CC(=O)Oc1ccc(S(=O)(=O)c2ccc(OC(C)=O)cc2)cc1	i	-2.3	-9.2	-6.0	-1.5	-2.2
COc1ccc(N2CCN(C(=O)Cc3cccs3)CC2)cc1	i	-1.8	-1.9	-1.6	1.9	-1.7
N#Cc1sc2nc(-c3ccccc3)cc(-c3ccco3)c2c1N	i	10.6	40.1*	5.7	-0.8	10.4
CCn1c(SCC(=O)Nc2sc3c(c2C#N)CCCC3)nnc1-c1ccncc1	i	-0.2	-1.8	-4.8	-3.1	3.2
CCCc1cc(=O)oc2c(C)c(OCC(=O)Nc3cccnc3)ccc12	i	4.2	0.8	0.8	-25.1	0.2
COc1ccc(-n2ncc3c2CC(C)(C)CC3NC(=O)CCCN2CCCC2=O)cc1 (stereo unspecified)	i	0.4	-3.7	11.9	0.1	-3.8
Cc1ccc(-n2c(C)nnc2SCC(=O)N2CCc3ccccc3C2)cc1	i	1.2	-2.7	-7.0	-6.4	0.3

Screening data as filed in PubChem BioAssay.
